Key:
[1] = target: T1, 5-hydroxytryptamine receptor 1A (Rattus norvegicus) (UniProt P19327); assay: Inhibitory activity against 5-hydroxytryptamine 1A receptor of rat hippocampal tissue at 1 uM; format: tissue-based; settings: Hippocampus
T1 sequence (whole entry): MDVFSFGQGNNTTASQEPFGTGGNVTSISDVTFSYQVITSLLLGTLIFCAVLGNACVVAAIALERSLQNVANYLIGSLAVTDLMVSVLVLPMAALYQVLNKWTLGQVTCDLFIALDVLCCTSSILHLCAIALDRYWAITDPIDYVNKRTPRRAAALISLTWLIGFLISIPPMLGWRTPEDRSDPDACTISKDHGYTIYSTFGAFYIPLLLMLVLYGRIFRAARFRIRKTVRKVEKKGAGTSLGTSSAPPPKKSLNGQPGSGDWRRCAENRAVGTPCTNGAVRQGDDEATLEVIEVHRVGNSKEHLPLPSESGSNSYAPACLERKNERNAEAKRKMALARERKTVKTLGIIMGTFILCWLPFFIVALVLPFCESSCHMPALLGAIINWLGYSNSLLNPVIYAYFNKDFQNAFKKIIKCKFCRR

[2] = target: T2, 5-hydroxytryptamine receptor 1A (Rattus norvegicus, UniProt P19327); assay: Antagonist activity against rat hippocampal tissue 5-hydroxytryptamine 1A receptor; format: functional, tissue-based, Hippocampus
T2 sequence (P19327 whole entry): T1 sequence (whole entry)

[3] = target: D(2) dopamine receptor (Rattus norvegicus) (UniProt P61169); assay: Inhibitory activity against Dopamine receptor D2 of rat limbic tissue at 1 uM; format: tissue-based; settings: Limbic system
Sequence of D(2) dopamine receptor (Rattus norvegicus) (P61169 whole entry): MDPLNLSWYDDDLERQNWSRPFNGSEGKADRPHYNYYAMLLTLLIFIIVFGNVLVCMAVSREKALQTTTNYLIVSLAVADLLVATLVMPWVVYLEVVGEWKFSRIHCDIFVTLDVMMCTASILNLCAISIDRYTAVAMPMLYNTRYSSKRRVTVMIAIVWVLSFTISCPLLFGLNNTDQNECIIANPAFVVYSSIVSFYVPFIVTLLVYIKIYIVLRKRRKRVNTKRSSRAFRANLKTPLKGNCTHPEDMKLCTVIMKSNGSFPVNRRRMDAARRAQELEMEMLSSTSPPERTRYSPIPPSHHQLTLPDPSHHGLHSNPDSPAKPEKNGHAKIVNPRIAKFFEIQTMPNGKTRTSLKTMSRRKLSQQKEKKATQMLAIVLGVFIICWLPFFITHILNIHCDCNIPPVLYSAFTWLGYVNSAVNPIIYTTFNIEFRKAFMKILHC

[4] = target: D(2) dopamine receptor (Rattus norvegicus, UniProt P61169); assay: Inhibitory activity against rat limbic tissue Dopamine receptor D2; format: tissue-based, Limbic system
Sequence of D(2) dopamine receptor (P61169 whole entry): as above
Method in brief: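 Rat limbic membranes, handled as in the 5-HT2 assay: 15 min at 37 °C, 50 mM Tris pH 7.6, drug concentration range. 30 nM ketanserin in all tubes to block 5-HT2 sites. Nonspecific binding defined with 10 μM sulpiride. Filtration and counting.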

[5] = target: Serotonin 2 (5-HT2) receptor (Rattus norvegicus, UniProt P30994+P08909+P14842); assay: Inhibitory activity against rat cortical 5-hydroxytryptamine 2 receptor; format: protein assay
Method in brief: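 Cortical membranes from male Sprague–Dawley rats, incubated 15 min at 37 °C in 50 mM Tris pH 7.6 with 1.0 nM [3H]ketanserin and a range of drug concentrations. Nonspecific binding defined with 100 μM methysergide. Run by filtration and counting.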

Compound | inhibition [1] [%] | Ki [2] [nM] | inhibition [3] [%] | Ki [4] [nM] | Ki [5] [nM]
O=C(NCCN1CCN(C(c2ccc(Cl)cc2)c2ccc(Cl)cc2)CC1)NC12C[C@H]3C[C@@H](C1)C[C@@H](C2)C3 | 9 |  |  |  | 
O=C(N[C@H](COCc1ccccc1)CN1CCN(Cc2ccccc2)CC1)C12C[C@H]3C[C@@H](C1)C[C@@H](C2)C3 |  | 62 |  | 76 | 
C[C@@]12C[C@@H]3C[C@@H](CC(CC(=O)OCCCN4CCN(c5cccc(C(F)(F)F)c5)CC4)(C3)C1)C2 | 56 |  |  |  | 
O=C(N1CCN(c2ncccn2)CC1)C12C[C@H]3C[C@@H](C1)C[C@@H](C2)C3 | 9 |  |  |  | 
Cl.Cl.O=C(NCCCN1CCN(c2ncccn2)CC1)C12CC3CC(CC1C3)C2 |  |  | 27 |  | 286
C[C@@]12C[C@@H]3C[C@@H](CC(CC(=O)NCCCN4CCN(c5ncccn5)CC4)(C3)C1)C2 | 68 |  | 20 |  | 
O=C(OCCN1CCN(C(c2ccc(F)cc2)c2ccc(F)cc2)CC1)C12C[C@H]3C[C@@H](C1)C[C@@H](C2)C3 | 4 |  |  |  | 
CC(C)N(CCN1CCN(c2ncccn2)CC1)C(=O)C12C[C@H]3C[C@@H](C1)C[C@@H](C2)C3 | 36 |  |  |  | 
Cl.Cl.O=C(NCCCN1CCN(c2ncccn2)CC1)NC12C[C@H]3C[C@@H](C1)C[C@@H](C2)C3 |  | 7 |  | > 10000 | 1600
CC(C)(CN1CCN(c2ncccn2)CC1)NC(=O)C12C[C@H]3C[C@@H](C1)C[C@@H](C2)C3 |  | 127 |  |  | 
O=C(NCCN1CCN(c2cccc(C(F)(F)F)c2)CC1)C12CC3CC(CC1C3)C2 | 83 |  | 73 |  | 
O=C(NC12C[C@H]3C[C@@H](C1)C[C@@H](C2)C3)N1CCN(c2cccc(Cl)c2)CC1 | 0 |  |  |  | 
C[C@@]12C[C@@H]3C[C@@H](CC(CC(=O)OCCN4CCN(c5cccc(C(F)(F)F)c5)CC4)(C3)C1)C2 | 35 |  | 29 |  | 
Cl.Cl.O=C(NCCN1CCN(c2ncccn2)CC1)C12CC3CC(CC1C3)C2 |  | 2.4 | 67 |  | 262
O=C(OCCN1CCN(c2ncccn2)CC1)C12CC3CC(CC1C3)C2 |  |  | 47 |  | 
C[C@@]12C[C@@H]3C[C@@H](CC(CC(=O)OCCN4CCN(c5cccc(Cl)c5)CC4)(C3)C1)C2 | 34 |  | 19 |  | 
C[C@@]12C[C@@H]3C[C@@H](CC(CC(=O)OCCCN4CCN(c5cccc(Cl)c5)CC4)(C3)C1)C2 | 58 |  |  |  | 
Cl.Cl.O=C(NCCCN1CCN(c2cccc(Cl)c2)CC1)C12CC3CC(CC1C3)C2 |  | 10 | 31 |  | 4.3
C[C@@]12C[C@@H]3C[C@@H](CC(CC(=O)NCCCN4CCN(c5cccc(Cl)c5)CC4)(C3)C1)C2 | 81 |  |  |  | 
Cl.Cl.O=C(N[C@H](Cc1ccccc1)CN1CCN(Cc2ccccc2)CC1)C12C[C@H]3C[C@@H](C1)C[C@@H](C2)C3 |  | 2.3 |  | 1400 | 722
C[C@@]12C[C@@H]3C[C@@H](CC(CC(=O)NCCN4CCN(c5ncccn5)CC4)(C3)C1)C2 |  | 30 |  |  | 
Cl.Cl.Cl.O=C(CCN1CCN(c2ncccn2)CC1)NC12C[C@H]3C[C@@H](C1)C[C@@H](C2)C3 |  | 131 | 14 |  | 47
O=C(NC12C[C@H]3C[C@@H](C1)C[C@@H](C2)C3)N1CCN(c2ncccn2)CC1 | 3 |  |  |  | 
C[C@@]12C[C@@H]3C[C@@H](CC(CC(=O)OCCN4CCN(c5ncccn5)CC4)(C3)C1)C2 | 72 |  | 39 |  | 
C[C@@]12C[C@@H]3C[C@@H](CC(CC(=O)NCCN4CCN(c5cccc(Cl)c5)CC4)(C3)C1)C2 |  | 38 | 40 |  | 

The next lines start with the values.

inhibition [1] [%] | Ki [2] [nM] | inhibition [3] [%] | Ki [4] [nM] | Ki [5] [nM] | Compound
 | 26 | 100 |  |  | COc1ccccc1N1CCN(CCCOC(=O)C23CC4C[C@@H](C[C@H]2C4)C3)CC1
75 |  | 54 |  |  | O=C(OCCCN1CCN(c2cccc(C(F)(F)F)c2)CC1)C12C[C@H]3C[C@@H](C1)C[C@@H](C2)C3
 | 2.5 |  | 13.5 | 712 | COc1ccccc1N1CCN(CCOC(=O)C23C[C@H]4C[C@@H](C2)C[C@@H](C3)C4)CC1.Cl.Cl
 | 1 |  | 24 | 274 | COc1ccccc1N1CCN(CCNC(=O)C23C[C@H]4C[C@@H](C2)C[C@@H](C3)C4)CC1.Cl.Cl
 | 96 |  |  |  | O=C(NCCN1CCN(c2ccc(Cl)cc2)CC1)C12C[C@H]3C[C@@H](C1)C[C@@H](C2)C3
 | 76 | 36 |  |  | O=C(NC12C[C@H]3C[C@@H](C1)C[C@@H](C2)C3)OCCN1CCN(c2cccc(Cl)c2)CC1
 | 19 | 32 |  |  | O=C(NCCCN1CCN(c2cccc(Cl)c2)CC1)C12C[C@H]3C[C@@H](C1)C[C@@H](C2)C3
 | 9 |  | 93 | 77 | COc1ccccc1N1CCN(CCC(=O)NC23C[C@H]4C[C@@H](C2)C[C@@H](C3)C4)CC1.Cl.Cl
 | 46 | 8 |  |  | O=C(NCCN1CCN(Cc2ccccc2)CC1)C12C[C@H]3C[C@@H](C1)C[C@@H](C2)C3
 | 0.7 | 94 |  | 2.3 | Cl.Cl.O=C(NCCN1CCN(c2cccc(Cl)c2)CC1)C12CC3CC(CC1C3)C2
 | 77 | 72 |  | 71 | O=C(NCCN1CCN(c2ncccn2)CC1)NC12C[C@H]3C[C@@H](C1)C[C@@H](C2)C3
 | 60 |  |  |  | CN(CCN1CCN(c2ncccn2)CC1)C(=O)C12C[C@H]3C[C@@H](C1)C[C@@H](C2)C3
 | 4.8 | 100 |  |  | COc1ccccc1N1CCN(CCOC(=O)C23CC4C[C@@H](C[C@H]2C4)C3)CC1
 | 8.5 |  | 708 | 2180 | Cl.Cl.O=C(OCCN1CCN(c2ncccn2)CC1)C12C[C@H]3C[C@@H](C1)C[C@@H](C2)C3
63 |  |  |  |  | O=C(OCCCN1CCN(Cc2ccccc2)CC1)C12C[C@H]3C[C@@H](C1)C[C@@H](C2)C3
 | 1.1 |  | 153 | 961 | C[C@H](CN1CCN(c2ncccn2)CC1)NC(=O)C12C[C@H]3C[C@@H](C1)C[C@@H](C2)C3

inhibition [1] [%] | Ki [2] [nM] | inhibition [3] [%] | Ki [4] [nM] | Ki [5] [nM] | Compound
 | 45 | 38 |  | 277 | Cl.Cl.O=C(NCCCN1CCN(c2cccc(Cl)c2)CC1)NC12C[C@H]3C[C@@H](C1)C[C@@H](C2)C3
 | 0.43 |  | 20 | 395 | O=C(N[C@H](Cc1ccccc1)CN1CCN(c2ncccn2)CC1)C12C[C@H]3C[C@@H](C1)C[C@@H](C2)C3
 | 8.5 |  | 35 | 180 | COc1ccccc1N1CCN(CCCOC(=O)C23C[C@H]4C[C@@H](C2)C[C@@H](C3)C4)CC1.Cl.Cl
0 |  |  |  |  | CC(C)(CN1CCN(Cc2ccccc2)CC1)NC(=O)C12C[C@H]3C[C@@H](C1)C[C@@H](C2)C3
 | 0.89 |  | 129 | 16.4 | Cl.Cl.O=C(NCCN1CCN(c2cccc(Cl)c2)CC1)C12C[C@H]3C[C@@H](C1)C[C@@H](C2)C3
 | 61 | 56 |  | 89 | O=C(NCCN1CCN(c2cccc(Cl)c2)CC1)NC12C[C@H]3C[C@@H](C1)C[C@@H](C2)C3
 | 40 | 95 |  |  | COc1ccccc1N1CCN(CCOC(=O)NC23C[C@H]4C[C@@H](C2)C[C@@H](C3)C4)CC1
80 |  | 67 |  |  | O=C(OCCCN1CCN(c2cccc(Cl)c2)CC1)C12C[C@H]3C[C@@H](C1)C[C@@H](C2)C3
 | 89 | 6 |  | 21 | Cl.Cl.O=C(NCCCN1CCN(c2ncccn2)CC1)C12C[C@H]3C[C@@H](C1)C[C@@H](C2)C3
72 |  | 33 |  |  | O=C(OCCCN1CCN(c2ncccn2)CC1)C12C[C@H]3C[C@@H](C1)C[C@@H](C2)C3
21 |  | 1 |  |  | C[C@@H](CN1CCN(c2ncccn2)CC1)NC(=O)C12C[C@H]3C[C@@H](C1)C[C@@H](C2)C3
 | 0.22 |  | 21.5 |  | COc1ccccc1N1CCN(C[C@@H](C)NC(=O)C23C[C@H]4C[C@@H](C2)C[C@@H](C3)C4)CC1
86 |  | 97 |  |  | COc1ccccc1N1CCN(CCOC(=O)CC23C[C@H]4C[C@@H](C2)C[C@](C)(C4)C3)CC1
 | 37 | 14 |  |  | C[C@H](CN1CCN(Cc2ccccc2)CC1)NC(=O)C12C[C@H]3C[C@@H](C1)C[C@@H](C2)C3
 | 17 | 95 |  |  | COc1ccccc1N1CCN(CCCOC(=O)CC23C[C@H]4C[C@@H](C2)C[C@](C)(C4)C3)CC1

— ChEMBL document CHEMBL1132497, “Synthesis and SAR of adatanserin: novel adamantyl aryl- and heteroarylpiperazines with dual serotonin 5-HT(1A) and 5-HT(2) activity as potential anxiolytic and antidepressant agents” (J Med Chem, 1999)
